Results reported in ChEMBL document CHEMBL4028848, “Discovery of N-{4-[5-(4-Fluorophenyl)-3-methyl-2-methylsulfanyl-3H-imidazol-4-yl]-pyridin-2-yl}-acetamide (CBS-3595), a Dual p38α MAPK/PDE-4 Inhibitor with Activity against TNFα-Related Diseases” (J Med Chem, 2017).
Active and inactive are the calls of the source. No cut-off for these calls is given here.

Experiments:
Mus musculus = test: Antiarthritic activity in human TNF transgenic mouse model assessed as reduction in paw swelling at 20 to 50 mg/kg/day, po for 10 weeks; type: functional, organism-based
How it was run: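 Heterozygous human TNF transgenic mice (8 per group) were dosed orally for ten weeks with 20 or 50 mg/kg/day as a methylcellulose suspension, alongside vehicle and infliximab i.p. controls. Joint swelling and grip strength were scored weekly, and hind paws were examined histologically at the end.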

Rattus norvegicus [1] = test: Toxicity in Sprague-Dawley rat assessed as increase in hunched posture at 150 mg/kg, po administered via gavage for daily 28 days followed by 2 weeks off without dosing; type: organism-based; conditions: in vivo
Homo sapiens [2] = species on record: Homo sapiens; test: Inhibition of cyclinH/MAT1 (unknown origin) at 10 uM relative to control
[3] = molecular target: Ephrin type-B receptor 2 (Homo sapiens) (UniProt P29323); test: Inhibition of EphB2 (unknown origin) at 10 uM relative to control
Chain of Ephrin type-B receptor 2 (Homo sapiens) (P29323 whole entry): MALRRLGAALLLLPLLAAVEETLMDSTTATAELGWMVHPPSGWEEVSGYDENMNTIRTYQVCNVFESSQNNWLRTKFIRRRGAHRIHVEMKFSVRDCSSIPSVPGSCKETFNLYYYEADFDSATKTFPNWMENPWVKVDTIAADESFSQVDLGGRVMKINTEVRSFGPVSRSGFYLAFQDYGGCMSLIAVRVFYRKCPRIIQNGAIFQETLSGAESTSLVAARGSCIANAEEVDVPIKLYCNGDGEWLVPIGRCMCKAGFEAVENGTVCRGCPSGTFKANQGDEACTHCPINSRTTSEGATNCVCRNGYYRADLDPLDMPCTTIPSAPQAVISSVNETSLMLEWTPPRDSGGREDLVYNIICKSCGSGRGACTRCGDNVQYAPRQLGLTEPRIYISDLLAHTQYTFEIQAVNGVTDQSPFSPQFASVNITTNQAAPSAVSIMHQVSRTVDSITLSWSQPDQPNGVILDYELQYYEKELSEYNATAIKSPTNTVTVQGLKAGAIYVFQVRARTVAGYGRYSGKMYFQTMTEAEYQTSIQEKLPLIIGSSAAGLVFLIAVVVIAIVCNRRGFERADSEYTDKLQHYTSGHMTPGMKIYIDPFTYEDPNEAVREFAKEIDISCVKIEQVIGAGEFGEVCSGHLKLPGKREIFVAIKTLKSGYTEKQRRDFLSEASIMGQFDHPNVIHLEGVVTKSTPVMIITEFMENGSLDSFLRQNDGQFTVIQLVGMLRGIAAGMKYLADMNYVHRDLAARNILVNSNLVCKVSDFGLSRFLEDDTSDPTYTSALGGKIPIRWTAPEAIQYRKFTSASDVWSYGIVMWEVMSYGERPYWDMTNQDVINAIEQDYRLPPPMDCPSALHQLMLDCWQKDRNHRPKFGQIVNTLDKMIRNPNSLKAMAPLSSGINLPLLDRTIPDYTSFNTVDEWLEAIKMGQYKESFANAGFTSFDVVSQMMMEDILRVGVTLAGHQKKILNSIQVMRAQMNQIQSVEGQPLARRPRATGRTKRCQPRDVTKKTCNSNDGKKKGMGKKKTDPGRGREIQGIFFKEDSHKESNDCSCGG

Rattus norvegicus [4] = test: Toxicity in Sprague-Dawley rat assessed as increase in abdomen size at 150 mg/kg, po administered via gavage for daily 28 days followed by 2 weeks off without dosing; type: organism-based; conditions: in vivo
[5] = AUC (0 to infinity) in female Sprague-Dawley rat at 30 mg/kg, po by LC-MS/MS analysis; type: ADME, organism-based; parameters: dose 30 mg/kg, time infinity, route oral; conditions: in vivo
How it was run: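 Rats of each sex received a single oral dose of 30 mg/kg. Plasma concentration–time profiles of parent were determined separately for females and males.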

[6] = Drug metabolism in cynomolgus monkey liver microsomes assessed as 4-(4-(4-fluorophenyl)-1-methyl-2-(methylsulfinyl)-1H-imidazol-5-yl)pyridin-2-amine formation at 10 to 100 uM; type: ADME, Macaca fascicularis, microsome
How it was run: (§1)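 Test compound incubated at 10, 30 and 100 μM with liver microsomes from rat, Cynomolgus monkey or human, and metabolites monitored.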

[7] = Drug uptake in LPS-stimulated female Lewis rat serum at 10 mg/kg, po pretreated for 5 hrs followed by LPS addition measured after 1.5 hrs post dose; type: ADME, organism-based; conditions: read-out: Drug uptake
How it was run: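 Female Lewis rats, n = 8/group, dosed orally at 10 mg/kg at 1, 3 or 5 h before LPS challenge. Serum aliquots taken 1.5 h after LPS were used to measure drug concentration.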

Rattus norvegicus [8] = test: In vivo inhibition of P38 MAPKalpha in Lewis rat assessed as decrease in LPS-stimulated TNFalpha level in serum at 10 mg/kg, po pretreated for 5 hrs followed by LPS addition measured after 1.5 hrs post dose; type: functional, organism-based
How it was run: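 Lewis rats, n = 8/group: females dosed orally at 10 mg/kg at −1, −3 or −5 h relative to LPS challenge, plus one male group dosed at −1 h. Male and female vehicle controls were given at −1 h. Serum TNFα was measured after LPS and compared with vehicle.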

[9] = AUC (0 to infinity) in mongrel dog at 30 mg/kg, po by LC-MS/MS analysis; type: ADME, organism-based, Canis lupus familiaris; parameters: dose 30 mg/kg, time infinity, route oral; conditions: in vivo
How it was run: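 Two mongrel dogs received a single oral dose of 30 mg/kg. Blood was sampled from 0.25 to 24 h and plasma parent concentrations were determined.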

[10] = Cmax in female Sprague-Dawley rat at 30 mg/kg, po by LC-MS/MS analysis; type: ADME, organism-based; parameters: dose 30 mg/kg, route oral; conditions: in vivo
[11] = Toxicity in Sprague-Dawley rat administered via oral gavage measured for 14 days; conditions: in vivo
Rattus norvegicus [12] = test: Toxicity in single po dosed rat assessed as increase in peak inspiratory flow at 100 to 300 mg/kg, po administered as single dose; type: organism-based; conditions: in vivo
Homo sapiens [13] = test: In vivo inhibition of p38 MAPKalpha in human whole blood assessed as decrease in LPS-stimulated TNFalpha level at 10 to 30 mg treated for 36 hrs followed by LPS stimulation; type: functional, organism-based
How it was run: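 Ex vivo read-out in healthy volunteers after a single oral dose (10, 20 or 30 mg; placebo-controlled, single-blind, randomized). Blood drawn pre-dose and at 1, 2, 4, 9, 24 and 36 h post-dose was stimulated with LPS. TNFα release is expressed relative to the LPS-stimulated pre-dose sample of the same subject.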

[14] = AUC (infinity) in human at 20 mg, po administered as single dose; type: ADME, organism-based; parameters: dose 20 mg, time infinity, route oral; conditions: in vivo
How it was run: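 Placebo-controlled, single-blind, randomized, consecutive-dosing study in healthy subjects given single oral doses, with 10 mg also given fasting and fed in a crossover. Plasma parent and active metabolite were measured predose and from 0.25 to 36 h post dose. PK parameters were derived from individual concentration–time profiles and reported as means.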

Homo sapiens [15] = test: Toxicity in human assessed as effect on blood pressure at 50 mg, po administered as single dose; type: organism-based; conditions: in vivo
[16] = molecular target: Receptor-interacting serine/threonine-protein kinase 2 (Homo sapiens) (UniProt O43353); test: Inhibition of RIPK2 (unknown origin) at 10 uM relative to control
Chain of Receptor-interacting serine/threonine-protein kinase 2 (Homo sapiens) (O43353 whole entry): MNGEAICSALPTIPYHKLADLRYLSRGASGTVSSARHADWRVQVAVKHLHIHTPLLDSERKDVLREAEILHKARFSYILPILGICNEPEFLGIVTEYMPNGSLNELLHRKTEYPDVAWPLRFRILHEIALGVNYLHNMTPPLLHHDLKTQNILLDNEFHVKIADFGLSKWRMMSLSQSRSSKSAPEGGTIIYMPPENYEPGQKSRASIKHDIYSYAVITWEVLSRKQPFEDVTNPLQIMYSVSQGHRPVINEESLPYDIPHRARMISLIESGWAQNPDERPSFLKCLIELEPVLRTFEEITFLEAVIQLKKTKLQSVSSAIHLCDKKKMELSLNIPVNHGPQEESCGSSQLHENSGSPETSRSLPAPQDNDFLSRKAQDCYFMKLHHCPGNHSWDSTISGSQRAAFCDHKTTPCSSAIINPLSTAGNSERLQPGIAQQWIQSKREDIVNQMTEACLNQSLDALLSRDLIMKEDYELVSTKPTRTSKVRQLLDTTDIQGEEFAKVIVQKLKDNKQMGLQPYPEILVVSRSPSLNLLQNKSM

Rattus norvegicus [17] = test: Antiarthritic activity in Lewis rat assessed as change in paw volume at 50 mg/kg, po qd administered for 10 days; type: functional, organism-based
How it was run: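 Collagen-induced arthritis in male Lewis rats (5–6 per group). Groups received vehicle, dexamethasone 1 mg/kg, test item 50 mg/kg once daily, or 25 mg/kg twice daily for 10 days. Body weight, arthritic score and paw volume were monitored, and serum COMP was measured at the end.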

[18] = AUC (0 to t) in cynomolgus monkey at 20 mg/kg, po measured on day 1 and 27 post dose by LC-MS/MS analysis; type: ADME, organism-based, Macaca fascicularis; conditions: in vivo
How it was run: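 Within a 4-week oral toxicity study, Cynomolgus monkeys received 6, 12 or 20 mg/kg daily. Blood was sampled from 0.5 to 24 h post dose on days 1 and 27. Tmax, Cmax, T1/2 and AUC0–24 came from individual profiles of parent and metabolite.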

Rattus norvegicus [19] = test: In vivo inhibition of P38 MAPKalpha in Sprague-Dawley rat assessed as decrease in LPS-stimulated TNFalpha level in serum at 3 mg/kg, po pretreated for 1 hr followed by LPS addition measured after 2 hrs relative to control; type: functional
Homo sapiens [20] = test: Cmax in human assessed as 4-(4-(4-fluorophenyl)-1-methyl-2-(methylsulfinyl)-1H-imidazol-5-yl)pyridin-2-amine formation at 20 mg, po administered as single dose; type: ADME, organism-based; parameters: dose 20 mg, route oral; conditions: in vivo
How it was run: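 Oral single-dose PK; plasma concentrations of parent and metabolite measured. Dogs: blood sampled 0.25 to 24 h after dosing. Humans: healthy subjects, placebo-controlled single-blind randomized consecutive dosing, plasma sampled predose and 0.25–36 h post dose. 10 mg also given fasting and fed in crossover. Parameters derived from individual concentration–time profiles.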

Homo sapiens [21] = test: Toxicity in human assessed as change in body weight at 50 mg, po administered as single dose; type: organism-based; conditions: in vivo
Homo sapiens [22] = test: Toxicity in human assessed as effect on heart rate at 50 mg, po administered as single dose; type: organism-based; conditions: in vivo
Liver = test: Drug metabolism in human liver microsomes assessed as N-(4-(4-(4-fluorophenyl)-1-methyl-2-(methylsulfinyl)-1H-imidazol-5-yl)pyridin-2-yl)acetamide formation at 10 to 100 uM; type: ADME, microsome; how it was run: as §1
[23] = molecular target: Adenosine receptor A1 (Homo sapiens) (UniProt P30542); test: Antagonist activity at adenosine A1 receptor (unknown origin) at 10 uM relative to control
Chain of Adenosine receptor A1 (Homo sapiens) (P30542 whole entry): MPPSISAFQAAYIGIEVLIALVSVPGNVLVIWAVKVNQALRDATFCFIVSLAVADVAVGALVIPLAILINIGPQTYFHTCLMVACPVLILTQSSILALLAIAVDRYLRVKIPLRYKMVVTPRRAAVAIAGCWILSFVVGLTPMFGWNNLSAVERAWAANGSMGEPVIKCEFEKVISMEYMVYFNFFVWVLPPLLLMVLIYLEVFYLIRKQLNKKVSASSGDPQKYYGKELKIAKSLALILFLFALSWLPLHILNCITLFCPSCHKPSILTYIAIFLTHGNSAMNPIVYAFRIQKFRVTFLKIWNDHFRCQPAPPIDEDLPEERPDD

Rattus norvegicus [24] = test: In vivo inhibition of P38 MAPKalpha in Sprague-Dawley rat assessed as decrease in LPS-stimulated TNFalpha level in serum at 1 mg/kg, po pretreated for 1 hr followed by LPS addition measured after 2 hrs relative to control; type: functional
How it was run: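 Sprague–Dawley rats (8/group) were dosed orally with vehicle or 1, 3 or 10 mg/kg. LPS 0.1 mg/kg i.v. was given 1 h after dosing. Blood was collected 2 h later and serum TNFα measured. Inhibition was calculated relative to the mean of vehicle-treated animals.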

CC(=O)Nc1cc(-c2c(-c3ccc(F)cc3)nc([S+](C)[O-])n2C)ccn1 (stereo unspecified)
Activity (Mus musculus): Active
Activity (Rattus norvegicus [1]): Toxic
inhibition (Homo sapiens [2]): 54%
inhibition [3]: 60%
Activity (Rattus norvegicus [4]): Toxic
AUC(0-inf) [5]: 40.9 µM·h
Drug metabolism [6]: Metabolite_Detected
concentration at 1.5 h [7]: 0.871 µg/mL
inhibition (Rattus norvegicus [8]): Active
AUC(0-inf) [9]: 96.8 µM·h
Cmax [10]: 4.8 µM
MTD at 336 h [11]: 150 mg/kg
Activity (Rattus norvegicus [12]): Toxic
inhibition (Homo sapiens [13]): Active
AUC(0-inf) [14]: 2.24 µM·h
Activity (Homo sapiens [15]): Non-Toxic
inhibition [16]: 33%
Activity (Rattus norvegicus [17]): inactive
AUC(0-t) [18]: 79.6 µM·h
inhibition in vivo at 3 mg/kg (Rattus norvegicus [19]): 88%
Cmax (Homo sapiens [20]): 0.309 µM
Activity (Homo sapiens [21]): Non-Toxic
Activity (Homo sapiens [22]): Non-Toxic
Drug metabolism (Liver): Metabolite_Detected
inhibition [23]: 58%
inhibition in vivo at 1 mg/kg (Rattus norvegicus [24]): 43%
